{"data": "Measured values from different studies", "Palmitoyl-protein thioesterase 1": "Palmitoyl-protein thioesterase 1 (Homo sapiens, UniProt P50897)", "Transmembrane protease serine 6": "Transmembrane protease serine 6 (Homo sapiens, UniProt Q8IU80)", "note": "Protocols differ between the studies behind these lines."}
{"SMILES": "O=C([O-])CCCCCCCNC(=O)c1ccccc1O.[Na+]", "target": "Palmitoyl-protein thioesterase 1", "assay": "enzyme activity, inhibitor", "setting": "125 µM", "measurement": "inhibition", "result": "9.21%"}
{"SMILES": "N=C(N)NCCC[C@H](NC(=O)[C@H](Cc1ccc(I)cc1)NC(=O)[C@H](Cc1cscn1)NC(=O)CCc1ccccc1)C(=O)c1nc2ccccc2s1", "target": "Transmembrane protease serine 6", "assay": "enzyme activity, inhibitor", "setting": "0.1 µM", "measurement": "remaining activity", "result": "90%"}
{"SMILES": "CNc1ncc2c(/C=C/C(=O)N3CCC(OC)CC3)nn(Cc3cccc(C(F)(F)F)c3)c2n1", "target": "Ribosomal protein S6 kinase alpha-2 (RPS6KA2, Homo sapiens, UniProt Q15349)", "assay": "enzyme activity, inhibitor, radiometric", "setting": "1 µM", "measurement": "remaining activity", "result": "86%"}
{"SMILES": "COc1cc(-c2cncc3c2CN(C)Cc2cc(N4CCNCC4)ccc2-3)cc(OC)c1OC", "target": "Epidermal growth factor receptor (EGFR, Homo sapiens, UniProt P00533, L858R)", "assay": "enzyme activity, inhibitor", "setting": "1 µM", "measurement": "remaining activity", "result": "36%"}
{"SMILES": "Cc1cc([C@@H](C)Nc2ccccc2C(=O)O)c2nc(N3CCC(F)(F)CC3)c(C#N)c(=O)n2c1", "target": "Serine/threonine-protein kinase B-raf (BRAF, Homo sapiens, UniProt P15056)", "assay": "binding, competition with immobilised ligand", "setting": "10 µM", "measurement": "remaining binding", "result": "74%"}
{"SMILES": "CC1CNC(=O)NC1=O (stereo not drawn)", "target": "Palmitoyl-protein thioesterase 1", "assay": "enzyme activity, inhibitor", "setting": "125 µM", "measurement": "inhibition", "result": "-1.19%"}
{"SMILES": "CC[C@H](NC(=O)[C@H](Cc1cscn1)NC(=O)CCc1ccccc1)C(=O)N[C@@H](CCCNC(=N)N)C(=O)c1nc2ccccc2s1", "target": "Transmembrane protease serine 6", "assay": "enzyme activity, inhibitor", "setting": "0.1 µM", "measurement": "remaining activity", "result": "20 to 50%"}
{"SMILES": "NCCCCCC(=O)O", "target": "Palmitoyl-protein thioesterase 1", "assay": "enzyme activity, inhibitor", "setting": "312 µM", "measurement": "inhibition", "result": "17.1%"}
{"SMILES": "CC[C@@H](C)[C@H](NC(=O)[C@H](Cc1cscn1)NC(=O)CCc1ccccc1)C(=O)N[C@@H](CCCNC(=N)N)C(=O)c1nc2ccccc2s1", "target": "Transmembrane protease serine 6", "assay": "enzyme activity, inhibitor", "setting": "0.1 µM", "measurement": "remaining activity", "result": "1%"}
{"SMILES": "CC(=O)O[C@@]12CO[C@@H]1C[C@H](O)[C@@]1(C)C(=O)[C@H](O)C3=C(C)[C@@H](OC(=O)[C@H](O)[C@@H](NC(=O)OC(C)(C)C)c4ccccc4)C[C@@](O)([C@@H](OC(=O)c4ccccc4)[C@H]21)C3(C)C", "target": "Palmitoyl-protein thioesterase 1", "assay": "enzyme activity, inhibitor", "setting": "125 µM", "measurement": "inhibition", "result": "10.3%"}
{"SMILES": "CCCC[C@H](NC(=O)[C@H](Cc1cscn1)NC(=O)CCc1ccccc1)C(=O)N[C@@H](CCCNC(=N)N)C(=O)c1nc2ccccc2s1", "target": "Transmembrane protease serine 6", "assay": "enzyme activity, inhibitor", "setting": "0.1 µM", "measurement": "remaining activity", "result": "22%"}
{"SMILES": "C=CC(=O)N1CCC(COCC(=O)N2CCN(c3nc(-c4cnc(N)nc4C(F)F)nc(N4CCOC[C@@H]4C)n3)CC2)CC1", "target": "Protein kinase C delta type (PRKCD, Homo sapiens, UniProt Q05655)", "assay": "binding, competition with immobilised ligand", "setting": "1 µM", "measurement": "remaining binding", "result": "100%"}
